Activity calls are given as the source filed them. No cut-off for these calls is given here.
Legend:
[1] = target: T1, Mu-type opioid receptor (Homo sapiens, UniProt P35372); experiment: Displacement of [3H]DAMGO from human mu opioid receptors expressed in CHO cell membrane
[2] = target: T2, Kappa-type opioid receptor (Homo sapiens, UniProt P41145); experiment: Displacement of [3H]U-69593 from human kappa opioid receptors expressed in CHO cell membrane
[3] = target: Delta-type opioid receptor (Homo sapiens, UniProt P41143); experiment: Displacement of [3H]naltrindole from human delta opioid receptors expressed in CHO cell membrane
Sequence of Delta-type opioid receptor (P41143 whole entry): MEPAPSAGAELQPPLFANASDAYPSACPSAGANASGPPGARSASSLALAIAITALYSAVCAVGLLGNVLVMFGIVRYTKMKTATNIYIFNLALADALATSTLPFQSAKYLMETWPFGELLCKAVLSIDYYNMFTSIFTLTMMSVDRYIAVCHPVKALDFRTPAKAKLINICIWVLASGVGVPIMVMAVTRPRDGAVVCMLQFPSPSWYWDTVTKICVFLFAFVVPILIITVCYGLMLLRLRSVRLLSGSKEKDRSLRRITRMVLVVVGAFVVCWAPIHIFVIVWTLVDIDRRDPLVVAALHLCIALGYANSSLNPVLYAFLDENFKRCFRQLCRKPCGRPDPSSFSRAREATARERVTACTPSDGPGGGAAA

[4] = target: Opioid receptors; mu & kappa (Homo sapiens) (UniProt P41145+P35372); experiment: Selectivity for kappa opioid receptor over mu opioid receptor expressed in CHO cells; type: cell-based
Sequence of Opioid receptors; mu & kappa (Homo sapiens) (P35372 whole entry, looked up): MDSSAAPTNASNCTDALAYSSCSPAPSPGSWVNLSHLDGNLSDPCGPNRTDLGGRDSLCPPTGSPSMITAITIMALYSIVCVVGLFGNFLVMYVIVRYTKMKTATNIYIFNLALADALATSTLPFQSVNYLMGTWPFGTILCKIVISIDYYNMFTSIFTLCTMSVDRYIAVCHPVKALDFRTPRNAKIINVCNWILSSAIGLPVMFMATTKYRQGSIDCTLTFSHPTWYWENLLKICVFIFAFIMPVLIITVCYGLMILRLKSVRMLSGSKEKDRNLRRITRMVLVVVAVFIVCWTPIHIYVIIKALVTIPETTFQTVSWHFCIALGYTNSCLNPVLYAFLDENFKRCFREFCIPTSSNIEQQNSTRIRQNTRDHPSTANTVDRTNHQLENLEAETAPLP
Sequence of Opioid receptors; mu & kappa (Homo sapiens) (P41145 whole entry, looked up): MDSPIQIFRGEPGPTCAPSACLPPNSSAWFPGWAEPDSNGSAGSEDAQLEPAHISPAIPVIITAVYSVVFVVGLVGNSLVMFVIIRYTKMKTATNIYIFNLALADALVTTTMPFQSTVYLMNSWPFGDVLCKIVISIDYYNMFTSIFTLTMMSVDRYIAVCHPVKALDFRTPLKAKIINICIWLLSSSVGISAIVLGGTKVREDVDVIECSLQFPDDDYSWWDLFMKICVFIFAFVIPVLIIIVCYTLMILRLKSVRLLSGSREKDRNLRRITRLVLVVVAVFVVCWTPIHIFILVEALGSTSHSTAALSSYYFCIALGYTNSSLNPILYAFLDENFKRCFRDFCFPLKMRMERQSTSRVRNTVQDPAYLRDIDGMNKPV

[5] = target: Opioid receptors; delta & kappa (Homo sapiens) (UniProt P41145+P41143); experiment: Selectivity for kappa opioid receptor over delta opioid receptor; type: protein assay
Sequence of Opioid receptors; delta & kappa (Homo sapiens) (P41143 whole entry, looked up): as the sequence (P41143 whole entry) above
Sequence of Opioid receptors; delta & kappa (Homo sapiens) (P41145 whole entry, looked up): as the sequence (P41145 whole entry, looked up) above

[6] = target: T2, Kappa-type opioid receptor; experiment: Agonist activity at human opioid kappa receptor expressed in CHO cells assessed as maximal stimulation of [35S]GTP-gamma-S binding relative to control; type: functional, cell-based
In short: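 CHO cell membranes stably expressing only the human κ opioid receptor were incubated with varying concentrations of each compound. Stimulation of [35S]GTPγS binding was measured, and maximal stimulation was taken as Emax.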

[7] = target: T2, Kappa-type opioid receptor; experiment: Agonist activity at huma kappa opioid receptor expressed in CHO cells assessed as […] of [35S]GTP-gamma-S binding; type: functional, cell-based
[8] = target: T1, Mu-type opioid receptor; experiment: Agonist activity at human mu opioid receptor expressed in CHO cells assessed as maximal stimulation of [35S]GTP-gamma-S binding; type: functional, cell-based
[9] = target: T1, Mu-type opioid receptor; experiment: Antagonist activity at human mu opioid receptor expressed in CHO cells assessed as DAMGO-stimulated [35S]GTP-gamma-S binding; type: functional, cell-based
[10] = Displacement of [3H]naltrindole from human delta opioid receptors expressed in CHO cell membrane

T2 sequence (P41145 whole entry): as the sequence (P41145 whole entry, looked up) above
T1 sequence (P35372 whole entry): as the sequence (P35372 whole entry, looked up) above

Row | SMILES | Ki [1] [nM] | Ki [2] [nM] | Ki [3] [nM] | Ratio Ki [4] | Ratio Ki [5] | Emax [6] [%] | EC50 [7] [nM] | EC50 [8] [nM] | Emax [8] [%] | IC50 [9] [nM] | Imax [9] [%] | Ki [10] [nM] | Activity [9]
1 | O=C(Nc1ccccc1)Oc1ccc2c(c1)C13CCCCC1C(C2)N(CC1CCC1)CC3 (single isomer, unassigned; (-)) | 0.12 | 0.051 | 3.9 | 2 | 76 | 74 | 2.2 | 1.3 | 80 | 22 | 37 | – | –
2 | Oc1ccc2c(c1)[C@@]13CCCC[C@H]1[C@@H](C2)N(CC1CC1)CC3 [CYCLORPHAN] | – | – | – | – | – | – | – | – | – | – | – | 1.9 | –
3 | O=C(Nc1ccccc1)Oc1ccc2c(c1)C13CCCCC1C(C2)N(CC1CC1)CC3 (stereo not given) | 0.11 | 0.046 | 1.6 | 2.4 | 35 | 120 | 0.38 | 0.44 | 39 | 6.4 | 70 | – | –
4 | O=C(NCc1ccccc1)Oc1ccc2c(c1)C13CCCCC1C(C2)N(CC1CC1)CC3 (single isomer, unassigned; (-)) | 0.3 | 0.14 | 2.7 | 2 | 20 | 130 | 1.1 | 2.2 | 39 | 16 | 71 | – | –
5 | CCNC(=O)Oc1ccc2c(c1)C13CCCCC1C(C2)N(C)CC3 (stereo not given) | 4.8 | 36 | 78 | 0.1 | 2 | – | – | – | – | – | – | – | –
6 | CCNC(=O)Oc1ccc2c(c1)C13CCCCC1C(C2)N(CC1CC1)CC3 (single isomer, unassigned; (-)) | 0.29 | 0.14 | 2.8 | 2 | 20 | 140 | 1.2 | 2.4 | 40 | 10 | 68 | – | –
7 | O=C(NCc1ccccc1)Oc1ccc2c(c1)C13CCCCC1C(C2)N(CC1CCC1)CC3 (single isomer, unassigned; (-)) | 0.7 | 0.3 | 15 | 0.4 | 50 | 110 | 4.7 | 7.1 | 54 | 260 | 50 | – | –
8 | Oc1ccc2c(c1)[C@@]13CCCC[C@H]1[C@@H](C2)N(CC1CCC1)CC3 [BUTORPHAN] | – | – | – | – | – | – | – | – | – | – | – | 5.9 | –
9 | CCNC(=O)Oc1ccc2c(c1)C13CCCCC1C(C2)N(CC1CCC1)CC3 (stereo not given) | 3.7 | 4.3 | 27 | 0.9 | 6 | 61 | 23 | 39 | 32 | – | 33 | – | inactive
10 | CNC(=O)Oc1ccc2c(c1)C13CCCCC1C(C2)N(CC1CC1)CC3 (single isomer, unassigned; (-)) | 5.3 | 3.4 | 42 | 1.6 | 12 | 78 | 16 | 14 | 44 | – | – | – | –
11 | CNC(=O)Oc1ccc2c(c1)C13CCCCC1C(C2)N(C)CC3 (stereo not given) | 1.4 | 3.3 | 53 | 0.4 | 16 | 96 | 29 | 50 | 71 | – | – | – | –
12 | CNC(=O)Oc1ccc2c(c1)C13CCCCC1C(C2)N(CC1CCC1)CC3 (single isomer, unassigned; (-)) | 1.2 | 0.81 | 30 | 1.5 | 37 | 88 | 9.6 | 11 | 60 | – | – | – | –
